Assay [1] deals with T1, Histone deacetylase 1 (Homo sapiens, UniProt Q13547). Put plainly: Inhibition of human C-terminal Flag tagged HDAC1 (1 to 482 residues) expressed in SF9 cells using Ac-peptide substrate preincubated for 15 mins followed by substrate addition and measured after 60 mins by microplate reader method.
The target of assay [2] is T2, Hepatocyte growth factor receptor (Homo sapiens, UniProt P08581). Nature of the assay: Inhibition of c-MET(unknown origin) using FAM labelled peptide substrate preincubated for 10 mins followed by substrate addition and measured by microplate reader method.
Assay [3] concerns HCT-116. Nature of the assay: cells. The settings on record: Homo sapiens, HCT-116, 72 h. The format is functional, cell-based.
Another assay relates to MCF7. Put plainly: cells. The format is functional, cell-based. The settings on record: Homo sapiens, MCF7, 72 h.
A further assay concerns A549. Nature of the assay: cells. The format is functional, cell-based. The settings on record: Homo sapiens, A549, 72 h.
The subject of assay [4] is HCT-116. Put plainly: Induction of apoptosis in human HCT-116 cells assessed as viable cells at 0.2 uM measured after 48 hrs by Annexin V/PI staining based Flowcytometry method (reference value: 95.33%). The format is functional. The settings on record: read-out: Activity. The gist of the method:
(§1)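 HCT-116 cells seeded at 10^5 cells/mL in 6-well plates. After 12 h, dosed at 0.2, 1.0 or 5.0 μM for 48 h, then washed three times in PBS. Stained with Annexin V-FITC/PI per kit and read by flow cytometry. Early apoptotic = Annexin V+/PI−, late = double positive. Mean ± S.D., n = 3.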

The subject of assay [5] is HCT-116. Put plainly: Induction of apoptosis in human HCT-116 cells assessed as early apoptotic cells at 0.2 uM measured after 48 hrs by Annexin V/PI staining based Flowcytometry method (reference value: 2.04%). The format is functional. The procedure, abridged:
as §1

Assay [6] has as its system HCT-116. Nature of the assay: Induction of apoptosis in human HCT-116 cells assessed as late apoptotic cells at 0.2 uM measured after 48 hrs by Annexin V/PI staining based Flowcytometry method (reference value: 1.44%). The format is functional. The gist of the method: as §1
The subject of assay [7] is HCT-116. Put plainly: Induction of apoptosis in human HCT-116 cells assessed as necrotic cells at 0.2 uM measured after 48 hrs by Annexin V/PI staining based Flowcytometry method (reference value: 1.19%). The format is functional. The procedure, abridged: as §1
Assay [8] deals with HCT-116. Put plainly: Induction of apoptosis in human HCT-116 cells assessed as viable cells at 1 uM measured after 48 hrs by Annexin V/PI staining based Flowcytometry method (reference value: 95.33%). The format is functional. The settings on record: read-out: Activity. The procedure, abridged: as §1
Assay [9] concerns HCT-116. Put plainly: Induction of apoptosis in human HCT-116 cells assessed as early apoptotic cells at 1 uM measured after 48 hrs by Annexin V/PI staining based Flowcytometry method (reference value: 2.04%). The format is functional. The gist of the method:
as §1

Assay [10] deals with HCT-116. Nature of the assay: Induction of apoptosis in human HCT-116 cells assessed as late apoptotic cells at 1 uM measured after 48 hrs by Annexin V/PI staining based Flowcytometry method (reference value: 1.44%). The format is functional. The gist of the method: as §1
Assay [11] deals with HCT-116. Put plainly: Induction of apoptosis in human HCT-116 cells assessed as necrotic cells at 1 uM measured after 48 hrs by Annexin V/PI staining based Flowcytometry method (reference value: 1.19%). The format is functional. The procedure, abridged:
as §1

In assay [12] the test system is HCT-116. Put plainly: Induction of apoptosis in human HCT-116 cells assessed as viable cells at 5 uM measured after 48 hrs by Annexin V/PI staining based Flowcytometry method (reference value: 95.33%). The format is functional. The settings on record: read-out: Activity. The procedure, abridged: as §1
For assay [13], the system named is HCT-116. Nature of the assay: Induction of apoptosis in human HCT-116 cells assessed as early apoptotic cells at 5 uM measured after 48 hrs by Annexin V/PI staining based Flowcytometry method (reference value: 2.04%). The format is functional. The gist of the method:
as §1

For assay [14], the system named is HCT-116. Put plainly: Induction of apoptosis in human HCT-116 cells assessed as late apoptotic cells at 5 uM measured after 48 hrs by Annexin V/PI staining based Flowcytometry method (reference value: 1.44%). The format is functional. The gist of the method:
as §1

The subject of assay [15] is HCT-116. Nature of the assay: Induction of apoptosis in human HCT-116 cells assessed as necrotic cells at 5 uM measured after 48 hrs by Annexin V/PI staining based Flowcytometry method (reference value: 1.19%). The format is functional. The procedure, abridged: as §1
The subject of assay [16] is HCT-116. Put plainly: Cell cycle arrest in human HCT-116 cells assessed as accumulation of cells in G2/M phase at 0.2 uM measured after 48 hrs by PI staining based flowcytometry method (reference value: 11.74%). The format is functional.
Assay [17] relates to HCT-116. Nature of the assay: Cell cycle arrest in human HCT-116 cells assessed as accumulation of cells in S phase at 0.2 uM measured after 48 hrs by PI staining based flowcytometry method (reference value: 30.63%). The format is functional.
In assay [18] the test system is HCT-116. Put plainly: Cell cycle arrest in human HCT-116 cells assessed as accumulation of cells in G1 phase at 0.2 uM measured after 48 hrs by PI staining based flowcytometry method (reference value: 57.63%). The format is functional.
In assay [19] the test system is HCT-116. Put plainly: Cell cycle arrest in human HCT-116 cells assessed as accumulation of cells in G2/M phase at 1 uM measured after 48 hrs by PI staining based flowcytometry method (reference value: 11.74%). The format is functional.
The test system of assay [20] is HCT-116. Nature of the assay: Cell cycle arrest in human HCT-116 cells assessed as accumulation of cells in S phase at 1 uM measured after 48 hrs by PI staining based flowcytometry method (reference value: 30.63%). The format is functional.
Assay [21] deals with HCT-116. Put plainly: Cell cycle arrest in human HCT-116 cells assessed as accumulation of cells in G1 phase at 1 uM measured after 48 hrs by PI staining based flowcytometry method (reference value: 57.63%). The format is functional.
In assay [22] the test system is HCT-116. Put plainly: Cell cycle arrest in human HCT-116 cells assessed as accumulation of cells in G2/M phase at 5 uM measured after 48 hrs by PI staining based flowcytometry method (reference value: 11.74%). The format is functional.
The subject of assay [23] is HCT-116. Put plainly: Cell cycle arrest in human HCT-116 cells assessed as accumulation of cells in S phase at 5 uM measured after 48 hrs by PI staining based flowcytometry method (reference value: 30.63%). The format is functional.
Assay [24] relates to HCT-116. Nature of the assay: Cell cycle arrest in human HCT-116 cells assessed as accumulation of cells in G1 phase at 5 uM measured after 48 hrs by PI staining based flowcytometry method (reference value: 57.63%). The format is functional.
The target of assay [25] is T1, Histone deacetylase 1. The settings on record: Sf9, dose 100.0 nM, time 75.0 min.
Assay [26] has as its target T2, Hepatocyte growth factor receptor. The settings on record: dose 100.0 nM, time 10.0 min.

Experimental findings from ChEMBL document CHEMBL4706531, “Discovery of Novel c-Mesenchymal-Epithelia transition factor and histone deacetylase dual inhibitors” (Eur J Med Chem, 2020) are described below.

As a reminder, the IC50 is the midpoint of a concentration-inhibition curve. Higher therefore signals lower potency. Broadly, the inhibition is the change of the read-out against control, counted positive when it falls. A low value points to a response near the control.

T2 sequence (P08581 whole entry): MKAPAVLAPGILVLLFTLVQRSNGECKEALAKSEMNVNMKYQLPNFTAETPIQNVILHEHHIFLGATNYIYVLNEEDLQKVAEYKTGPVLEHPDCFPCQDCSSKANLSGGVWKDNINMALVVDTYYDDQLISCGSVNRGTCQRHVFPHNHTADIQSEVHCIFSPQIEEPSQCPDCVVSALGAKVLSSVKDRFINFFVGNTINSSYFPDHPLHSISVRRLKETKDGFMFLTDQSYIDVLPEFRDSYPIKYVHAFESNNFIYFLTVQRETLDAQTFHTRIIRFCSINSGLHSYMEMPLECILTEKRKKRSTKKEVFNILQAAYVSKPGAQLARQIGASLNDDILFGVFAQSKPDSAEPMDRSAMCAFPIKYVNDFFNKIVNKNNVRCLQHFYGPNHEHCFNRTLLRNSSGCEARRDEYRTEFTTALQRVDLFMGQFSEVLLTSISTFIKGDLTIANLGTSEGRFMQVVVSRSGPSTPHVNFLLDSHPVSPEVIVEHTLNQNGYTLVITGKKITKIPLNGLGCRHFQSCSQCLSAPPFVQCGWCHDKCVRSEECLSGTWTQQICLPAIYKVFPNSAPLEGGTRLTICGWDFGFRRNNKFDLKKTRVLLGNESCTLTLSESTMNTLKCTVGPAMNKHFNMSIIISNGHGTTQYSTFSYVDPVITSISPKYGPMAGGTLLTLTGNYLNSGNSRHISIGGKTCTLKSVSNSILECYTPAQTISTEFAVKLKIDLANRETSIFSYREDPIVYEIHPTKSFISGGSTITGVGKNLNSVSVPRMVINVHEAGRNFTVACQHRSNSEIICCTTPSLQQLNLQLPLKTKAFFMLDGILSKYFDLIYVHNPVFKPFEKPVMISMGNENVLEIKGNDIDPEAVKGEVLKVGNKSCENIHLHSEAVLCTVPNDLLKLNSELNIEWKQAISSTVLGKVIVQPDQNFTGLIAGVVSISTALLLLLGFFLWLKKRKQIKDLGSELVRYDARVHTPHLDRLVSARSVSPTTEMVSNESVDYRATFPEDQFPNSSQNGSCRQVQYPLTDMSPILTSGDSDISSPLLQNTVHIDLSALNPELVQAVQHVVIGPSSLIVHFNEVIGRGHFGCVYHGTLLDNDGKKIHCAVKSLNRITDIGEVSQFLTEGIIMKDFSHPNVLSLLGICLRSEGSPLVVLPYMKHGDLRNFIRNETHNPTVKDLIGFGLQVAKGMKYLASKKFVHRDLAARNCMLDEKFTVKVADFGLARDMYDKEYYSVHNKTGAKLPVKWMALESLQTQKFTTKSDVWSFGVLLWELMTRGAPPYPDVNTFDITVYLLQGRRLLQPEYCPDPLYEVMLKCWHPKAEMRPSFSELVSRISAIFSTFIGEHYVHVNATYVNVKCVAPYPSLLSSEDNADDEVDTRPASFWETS
T1 sequence (Q13547 whole entry, the tested form may be a part): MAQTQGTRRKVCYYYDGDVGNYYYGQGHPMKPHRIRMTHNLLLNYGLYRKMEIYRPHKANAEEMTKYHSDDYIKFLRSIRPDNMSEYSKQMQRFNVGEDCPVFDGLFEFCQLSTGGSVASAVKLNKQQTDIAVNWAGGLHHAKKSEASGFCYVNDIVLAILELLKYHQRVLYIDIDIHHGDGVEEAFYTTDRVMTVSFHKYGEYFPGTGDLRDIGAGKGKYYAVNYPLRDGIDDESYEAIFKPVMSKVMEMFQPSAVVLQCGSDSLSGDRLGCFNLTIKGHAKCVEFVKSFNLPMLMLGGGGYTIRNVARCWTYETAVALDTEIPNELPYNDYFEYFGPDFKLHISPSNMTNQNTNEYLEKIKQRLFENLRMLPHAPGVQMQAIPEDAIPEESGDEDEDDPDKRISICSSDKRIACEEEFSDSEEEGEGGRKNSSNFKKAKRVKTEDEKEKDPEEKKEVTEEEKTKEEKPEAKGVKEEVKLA

Turning to `COc1cc2c(Oc3ccc(NC(=O)c4nn(-c5ccccc5)ccc4=O)cc3)ccnc2cc1OCCCCCCC(=O)NO`, the IC50 against Histone deacetylase 1 [1] was found to be 0.0185 µM; in assay [2], 0.0054 µM; with HCT-116 [3], 0.22 µM; with MCF7, 1.59 µM; in the assay on A549, 0.22 µM. Moreover, the viability at 0.2 µM with HCT-116 [4] stood at 94.9%. The Activity in the assay on HCT-116 [5] was found to be 2.35%; with HCT-116 [6], 1.84%; in the assay on HCT-116 [7], 0.9%; with HCT-116 [9], 8.44%; with HCT-116 [10], 3.09%; in the assay with HCT-116 [11], 4.12%. Moreover, the Activity in the assay with HCT-116 [13] is 19.23%; in the assay with HCT-116 [14], 2.25%; in the assay with HCT-116 [15], 2.96%; in the assay on HCT-116 [16] it was 14.59%; with HCT-116 [17], 30.04%; with HCT-116 [18], 55.37%. Also, the Activity in the assay with HCT-116 [19] is recorded as 80.03%; with HCT-116 [20] it was 15.1%; in the assay on HCT-116 [21], 4.87%; in the assay with HCT-116 [22], 81.22%; in the assay on HCT-116 [23] it was 13.28%; in the assay with HCT-116 [24], 5.5%. Further, the viability at 1 µM in the assay with HCT-116 [8] turned out to be 84.3%. Also, the viability at 5 µM in the assay on HCT-116 [12] was 75.6%.
With `CCc1cn(-c2ccccc2)nc(C(=O)Nc2ccc(Oc3ccnc4cc(OCCCCCCC(=O)NO)c(OC)cc34)cc2)c1=O`, the IC50 was determined as 0.0348 µM against Histone deacetylase 1 [1]; 0.0142 µM in [2]; 0.3 µM in the assay on HCT-116 [3]; 1.21 µM in the assay with MCF7; 0.23 µM with A549. In addition, the inhibition turned out to be 86.4% against Histone deacetylase 1 [25] and 78.2% in assay [26].
